STAT3 inh-1: inhibitors of IL-6 induced STAT3 signaling. inhibition, % at 5.5 µM. U3A cells, IL-6 STAT3-luciferase reporter, luminescence; host cell line lacks STAT1. 0.89% of 190,000 active. AID 862;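 active = inhibition above the mean inhibition across all screened compounds plus 3 SD, cut at about 44% in these data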;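 note: 0% = DMSO only wells and 100% = 100 µM nifuroxazide control wells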
STAT1 blocker: reduces IFN-gamma driven STAT1 reporter signal | NIH 3T3 STAT1-luciferase reporter, luminescence | inhibition, % at 5.5 µM | 0.35% of 200,000 active;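 active = inhibition above a set limit, the mean inhibition across all tested compounds plus 3 SD, cut at about 34% in these data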;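 note: 0% = IFN-gamma with DMSO and 100% = IFN-gamma with 300 µM nifuroxazide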
APP 5'UTR act: APP 5'UTR luciferase reporter activation; SH-SY5Y APP 5'UTR luciferase reporter, luminescence; zero percent = DMSO vehicle wells; activation, % at 2 µM; 1% of 190,000 active; AID 1276;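 active = activation above a set limit, based on mean plus 3 SD of controls, cut at about 140% in these data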
STAT1 activator: activators of IFN-gamma induced STAT1 signaling; NIH 3T3 STAT1-luciferase reporter, luminescence; 100% = IFN-gamma alone, no compound; activation (% of control), % at 5.5 µM; 2.6% of 200,000 active; AID 932;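 active = activation above the screen-wide mean activation plus 3 SD, cut at about 130% in these data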;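 note: raw ratio to IFN-gamma control signal so 100% means no change and 0% no light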
NF-kB expr up: NF-kB expression increase, human neuronal cells; NF-kB reporter expression; active compounds read high; fold change at 12.5 µM; 1.6% of 190,000 active; AID 1239; in the data active = fold change above about 3.3
STAT3 activator: increases IL-6 driven STAT3 reporter signal; U3A cells, IL-6 STAT3-luciferase reporter, luminescence; 100% = signal with IL-6 EC80 alone; activation (% of control), % at 5.6 µM; 0.91% of 190,000 active; AID 871;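 active = activation above the screen-wide mean of compound activation plus 3 SD, cut at about 130% in these data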;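 note: 0% = background luminescence of wells with medium and substrate only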
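System – human U3A cells carrying STAT3-luciferase construct · Probe or stimulus – Interleukin-6, 33 ng/mL · Schedule – compound 1 h, then IL-6 6 h at 37 °C · Signal – luminescence from STAT3-driven luciferase reporter · Evaluation – percent of IL-6-only median luminescence · Benchmarks – IL-6-only high control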
STAT3 inh-2: confirmation of STAT3 signaling inhibitors | shares compounds with STAT3 inh-1 | U3A cells, IL-6 STAT3 luciferase reporter, luminescence; cell line lacks STAT1 | inhibition, % at 5.7 µM | 45% of 1,200 active;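 active = inhibition above the hit cutoff computed for the primary STAT3 screen, cut at about 44% in these data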;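 note: 0% = IL-6 plus DMSO and 100% = IL-6 plus nifuroxazide control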
NFkB inh 2: inhibits NF-kappaB, counter-screen to STAT3 inhibitors | shares compounds with STAT3 inh-1 | HEK293T NF-kB luciferase reporter, TNF-alpha induced | inhibition, % at 5.7 µM | 36% of 1,200 active | AID 1308;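 active = inhibition above the mean of solvent-only control wells plus 3 SD, cutoff set per campaign, cut at about 13% in these data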;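 note: 0% = TNF-alpha with DMSO and 100% = TNF-alpha with MG high control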
STAT1 inh STAT3c: STAT1 inhibition in STAT3 inhibitor counter-screen. shares compounds with STAT3 inh-1. NIH 3T3 STAT1-luciferase reporter, IFN-gamma induced, luminescence. inhibition, % at 5.7 µM. 27% of 1,200 active;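 active = inhibition above the mean plus 3 SD of solvent-only control wells, limit set per screening run, cut at about 16% in these data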;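 note: 0% = DMSO with IFN-gamma and 100% = nifuroxazide control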
An asterisk follows results filed as active; nt = no result shown. Hits are enriched below; roughly 5.1% of the tested compounds scored in any of these assays.

SMILES | STAT3 inh-1 | STAT1 blocker | APP 5'UTR act | STAT1 activator | NF-kB expr up | STAT3 activator | STAT3 inh-2 | NFkB inh 2 | STAT1 inh STAT3c
Cn1c(N)c(S(=O)(=O)NCc2ccc(Cl)cc2)c(=O)n(C)c1=O | -2 | 0 | -8 | 100 | 1.1 | 103 | nt | nt | nt
COc1ccc(NC(=S)N2CCN(C/C=C/c3ccccc3)CC2)cc1OC | 6 | -6 | -8 | 106 | 1.1 | 96 | nt | nt | nt
CC(C)Cn1c(N)c(C(=O)COC(=O)[C@@H]2CCCN2C(=O)c2cccs2)c(=O)n(C)c1=O | 2 | 3 | 10 | 96 | 1 | 100 | nt | nt | nt
Cc1ccc(-c2nnn(CC(=O)N(c3ccccc3)C(C(=O)NCC3CCCO3)c3ccc(Cl)cc3)n2)cc1 (centres undefined) | 15 | -2 | -16 | 101 | 1.2 | 93 | nt | nt | nt
CCCC(=O)NCCSC | 19 | 5 | -5 | 96 | 0.9 | 89 | nt | nt | nt
O=C(Nc1ccc(-c2nc3cccnc3s2)cc1)C1CCCO1 (centres undefined) | 84* | 23 | 76 | 79 | 2.7 | 27 | 66* | 16* | -14
Cc1cc(C(=O)COC(=O)c2n[nH]c3ccccc23)c(C)n1CC1CCCO1 (centres undefined) | 64* | 1 | 168* | 99 | 1 | 47 | 20 | -5 | -70
Cc1ccnc(NC(=O)/C=C/c2ccccc2Cl)c1 | 55* | -23 | 186* | 121 | 8.7* | 55 | 28 | -9 | -100
O=C(Nc1ccc(SC(F)(F)F)cc1)c1ccccn1 | 62* | 24 | 150* | 76 | 1.2 | 52 | 24 | -21 | -119
COc1ccc(-c2nc3ccccc3[nH]2)cc1 | 60* | 15 | 185* | 86 | 5* | 50 | 37 | 2 | -45
Cc1csc(SCC(=O)c2cc(C)n(Cc3cccs3)c2C)n1 | 79* | 40* | 120 | 75 | 0.73 | 35 | 52* | 24* | -26
Cc1ccc(OCCN2CCN(c3ncnc4sc(C)c(C)c34)CC2)cc1 | 79* | 24 | nt | 78 | 0.7 | 35 | 81* | 26* | 25*
COc1cc(C)c(Cl)cc1S(=O)(=O)NCc1ccncc1 | 70* | 21 | -14 | 83 | 0.86 | 42 | 66* | 19* | 21*
COc1ccc(CNC(=O)c2cc(-c3cccs3)on2)cc1 | 0 | -7 | 2 | 106 | 1.3 | 104 | nt | nt | nt
CCc1cc2cc(C)cc(C)c2[nH]c1=S | 17 | -5 | 21 | 103 | 1.2 | 92 | nt | nt | nt
CCOc1ccc(-c2ccc(SCC)nn2)cc1 | 72* | 23 | 167* | 78 | 5* | 42 | 31 | 1 | -83
Cc1nc(NC(C)c2ccccc2)c2oc3ccccc3c2n1 (centres undefined) | 46* | 24 | 7 | 78 | 0.65 | 63 | 29 | -2 | 12
COc1cc(CN2CCCC(C(=O)c3ccc4c5c(cccc35)CC4)C2)cc(OC)c1O (centres undefined) | 4 | -3 | -9 | 101 | 0.81 | 103 | nt | nt | nt
COc1cccc(S(=O)(=O)Nc2ccc(C(=O)Nc3ccncc3)cc2)c1 | 1 | 15 | -5 | 86 | 0.98 | 98 | nt | nt | nt
Cc1ccc(NC(=O)c2ccc(CN3CCc4ccccc4C3)cc2)cc1 | 71* | -2 | 42 | 102 | 2.1 | 40 | 67* | 18* | -8
O=C(Nc1ccc(Oc2ccccc2)cc1)c1cnc2n(c1=O)CCS2 | 78* | 14 | 4 | 87 | 1.2 | 40 | 73* | 11 | 14
Cn1c(=O)c2ncn(CC(=O)N/N=C/c3ccco3)c2n(C)c1=O | -3 | 1 | 10 | 99 | 0.92 | 106 | nt | nt | nt
Cc1ccc2c(CSc3nncn3C)cc(=O)oc2c1C | -1 | 0 | 4 | 101 | 1.4 | 105 | nt | nt | nt
Cc1nnc(SC(C)C(=O)Nc2c(C)n(C)n(-c3ccccc3)c2=O)n1N (centres undefined) | 4 | -1 | -2 | 100 | 1 | 100 | nt | nt | nt
Cc1cc(Nc2cccc([N+](=O)[O-])c2)n2c(nc3ccccc32)c1C#N | 80* | 8 | -9 | 101 | 1 | 32 | 73* | 46* | 55*
SMILES | STAT3 inh-1 | STAT1 blocker | APP 5'UTR act | STAT1 activator | NF-kB expr up | STAT3 activator | STAT3 inh-2 | NFkB inh 2 | STAT1 inh STAT3c
COc1cccc(COc2cc3ccccc3nc2C)c1 | 80* | 15 | 17 | 86 | 1.1 | 39 | 76* | 21* | 8
CN1/C(=C\C(=O)C[n+]2ccc3ccccc3c2)C(C)(C)c2ccccc21 | 73* | 6 | 20 | 95 | 0.79 | 41 | 74* | 1 | 3
COC(=O)c1ccc(COc2ccccc2[N+](=O)[O-])o1 | 1 | -17 | 33 | 115 | 1.3 | 102 | nt | nt | nt
O=C(Nc1ccc(F)cc1)c1ccccc1 | 1 | -23 | 45 | 121 | 1.7 | 100 | nt | nt | nt
COc1ccc(-c2csc(/N=C/N(C)C)n2)cc1OC | -10 | -15 | 19 | 114 | 1.4 | 108 | nt | nt | nt
Cc1cc(C(F)(F)F)n(-c2ccc(N)cc2)n1 | 2 | -9 | -9 | 107 | 1.2 | 101 | nt | nt | nt
O=C(Oc1ccccc1N1C(=O)C2CCCCC2C1=O)c1ccccc1 (centres undefined) | 68* | 12 | 23 | 89 | 1.2 | 50 | 46* | 4 | -16
COc1ccc(CNS(=O)(=O)c2cc(OCC(N)=O)c(C)cc2Cl)cc1 | -2 | -4 | 24 | 103 | 0.85 | 104 | nt | nt | nt
CC(C)Oc1ccc(C(=O)Nc2ccc(N(C)C)cc2)cc1 | 54* | -10 | 49 | 109 | 2.5 | 61 | 35 | -9 | -36
O=C(Nc1cccnc1)c1ccc(CN2CCc3ccccc3C2)cc1 | 47* | 1 | 14 | 99 | 0.87 | 64 | 37 | 9 | 4
Cc1[nH]nc(N)c1N=Nc1ccc(Br)cc1 | 12 | -12 | 21 | 108 | 1.1 | 94 | nt | nt | nt
Cc1nn(C)c(C)c1CN(C)S(=O)(=O)c1ccc2ccccc2c1 | 78* | 33 | -47 | 69 | 0.81 | 36 | 80* | 30* | 24*
O=C(N/N=C/c1ccc2ncccc2c1)c1ccco1 | 67* | 28 | 116 | 72 | 1.1 | 47 | 32 | 8 | -42
COc1ccc(Cl)cc1N(CC(=O)NCC(C)C)S(=O)(=O)c1ccc(C)c([N+](=O)[O-])c1 | 0 | -4 | nt | 104 | 1.2 | 100 | nt | nt | nt
COc1ccc(N2CCN(c3cc(C)c4ccccc4n3)CC2)cc1 | 25 | 11 | 9 | 90 | 1 | 80 | nt | nt | nt
CN(C)c1ccc(/C=C/c2ccncc2)cc1 | 14 | -29 | 30 | 127 | 2.5 | 90 | nt | nt | nt
O=C(c1ccc(CNS(=O)(=O)c2ccccc2)cc1)N1CCN(Cc2ccccc2)CC1 | 44* | 3 | 14 | 97 | 0.88 | 66 | 28 | 6 | -16

Screening results (PubChem BioAssay)
